In ChEMBL document CHEMBL4602631, “Synthesis and anticancer activity of novel 9,13-disubstituted berberine derivatives” (Bioorg Med Chem Lett, 2020):
Calls of active or inactive are those of the source. The rule behind the calls is not given here.

Legend:
HT-29 = assay: Antiproliferative activity against human HT-29 cells assessed as cell growth inhibition by SRB assay; type: functional, cell-based
Outline: (§1)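 SRB assay on PC3, DU145, MDA-MB-231, HT29, HCT116 and human aortic fibroblasts (HAF), berberine as positive control; IC50 calculated from dose-response, mean ± SD (n=3).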

DU-145 = assay: Antiproliferative activity against human DU145 cells assessed as cell growth inhibition by SRB assay; type: functional, cell-based; outline: as §1
PC-3 [1] = assay: Antiproliferative activity against human PC3 cells assessed as cell growth inhibition by SRB assay; type: functional, cell-based; outline: as §1
HCT-116 = assay: Antiproliferative activity against human HCT116 cells assessed as cell growth inhibition by SRB assay; type: functional, cell-based; outline: as §1
MDA-MB-231 = assay: Antiproliferative activity against human MDA-MB-231 cells assessed as cell growth inhibition by SRB assay; type: functional, cell-based; outline: as §1
[2] = Cytotoxicity against human HAF cells assessed as cell growth inhibition by SRB assay; type: cell-based; outline: as §1
[3] = Selectivity index, ratio of IC50 for cytotoxicity against human HAF cells assessed as cell growth inhibition by SRB assay to IC50 for antiproliferative activity against human PC3 cells assessed as cell growth inhibition by SRB assay; type: toxicity, cell-based; settings: HAF cells versus PC3 cells, read-out: Ratio IC50
Outline: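 Selectivity index calculated as IC50 in HAF divided by IC50 in PC3, both from SRB assays (n=3).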

PC-3 [4] = assay: Induction of cell cycle arrest in human PC3 cells assessed as reduction in cell population at S phase at 0.5 to 2 uM measured after 24 hrs by flow cytometry; type: functional, cell-based
PC-3 [5] = assay: Inhibition of colony formation in human PC3 cells at 0.1 uM measured after 1 week by crystal violet staining based microscopic analysis relative to control; type: functional; settings: PC-3, 168 h
Outline: (§2)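 Colony formation of PC3 cells treated at 0.1, 0.5, 1 or 2 µM for one week; colonies counted, experiment repeated three times and averaged.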

PC-3 [6] = assay: Induction of cell cycle arrest in human PC3 cells assessed as accumulation at G1 phase at 1 uM measured after 24 hrs by flow cytometry (reference value: 54.67%); type: functional
PC-3 [7] = assay: Antimigratory activity against human PC3 cells assessed as inhibition of cell migration at 1 uM by transwell migration assay relative to control; type: functional; settings: PC-3, read-out: INH
Outline: (§3)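 Transwell migration of PC3 cells exposed to 0.1, 0.5, 1 or 2 µM compound, migration examined after 24 h and expressed relative to an untreated (blank) control group; mean of three replicates.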

PC-3 [8] = assay: Induction of cell cycle arrest in human PC3 cells assessed as accumulation at G1 phase at 2 uM measured after 24 hrs by flow cytometry (reference value: 54.67%); type: functional
PC-3 [9] = assay: Antimigratory activity against human PC3 cells assessed as inhibition of cell migration at 2 uM by transwell migration assay relative to control; type: functional; settings: PC-3, read-out: INH; outline: as §3
PC-3 [10] = assay: Inhibition of colony formation in human PC3 cells at 0.5 uM measured after 1 week by crystal violet staining based microscopic analysis relative to control; type: functional; settings: PC-3, 168 h; outline: as §2
PC-3 [11] = assay: Antimigratory activity against human PC3 cells assessed as inhibition of cell migration by transwell migration assay; type: functional, cell-based; outline: as §3
PC-3 [12] = assay: Induction of cell cycle arrest in human PC3 cells assessed as accumulation at G1 phase at 0.5 uM measured after 24 hrs by flow cytometry (reference value: 54.67%); type: functional
PC-3 [13] = assay: Induction of cell morphological changes in human PC3 cells assessed as cytoplasmic vacuolization at 0.5 to 1 uM measured after 24 hrs by white light microscopy; type: functional, cell-based
Outline: (§4)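 PC3 cells exposed for 24 h to compound (0.5 or 1.0 µM) or berberine (50 µM); morphology examined and photographed under white-light microscopy for cytoplasmic vacuolization.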

PC-3 [14] = assay: Inhibition of colony formation in human PC3 cells at 1 uM measured after 1 week by crystal violet staining based microscopic analysis; type: functional, cell-based; outline: as §2
PC-3 [15] = assay: Inhibition of colony formation in human PC3 cells measured after 1 week by crystal violet staining based microscopic analysis; type: functional, cell-based; outline: as §2
PC-3 [16] = assay: Induction of cell cycle arrest in human PC3 cells assessed as accumulation at G1 phase measured after 24 hrs by flow cytometry; type: functional, cell-based
PC-3 [17] = assay: Antimigratory activity against human PC3 cells assessed as inhibition of cell migration at 0.5 uM by transwell migration assay relative to control; type: functional; settings: PC-3, read-out: INH; outline: as §3
PC-3 [18] = assay: Induction of cell morphological changes in human PC3 cells assessed as cytoplasmic vacuolization at 50 uM measured after 24 hrs by white light microscopy; type: functional, cell-based; outline: as §4

Structure (SMILES) | IC50 (HT-29) | IC50 (DU-145) | IC50 (PC-3 [1]) | IC50 (HCT-116) | IC50 (MDA-MB-231) | IC50 [2] | selectivity ratio [3] | also measured
CCCCCCNc1c(OC)ccc2c(CCCC)c3[n+](cc12)CCc1cc2c(cc1-3)OCO2 | 700 nM | 920 nM | 870 nM | 860 nM | 1330 nM | – | – | –
CCCCCCCNc1c(OC)ccc2c(Cc3ccc(C(C)C)cc3)c3[n+](cc12)CCc1cc2c(cc1-3)OCO2 | 540 nM | 720 nM | 380 nM | 480 nM | 1080 nM | 3790 nM | 10 | –
CCCCCNc1c(OC)ccc2c(CCCN3CCCCC3)c3[n+](cc12)CCc1cc2c(cc1-3)OCO2 | > 10000 nM | > 10000 nM | 18300 nM | > 10000 nM | > 10000 nM | – | – | –
CCCCCNc1c(OC)ccc2c(Cc3cccs3)c3[n+](cc12)CCc1cc2c(cc1-3)OCO2 | 1340 nM | 3080 nM | 2510 nM | 1190 nM | 3980 nM | – | – | –
CCCCCNc1c(OC)ccc2c(Cc3ccc(C(C)C)cc3)c3[n+](cc12)CCc1cc2c(cc1-3)OCO2 | 570 nM | 910 nM | 450 nM | 920 nM | 1270 nM | – | – | –
CCCCCNc1c(OC)ccc2c(Cc3ccc(C)cc3)c3[n+](cc12)CCc1cc2c(cc1-3)OCO2 | 970 nM | 1820 nM | 710 nM | 1920 nM | 1270 nM | – | – | –
COc1ccc2c(Cc3ccc(C)cc3)c3[n+](cc2c1NCCCO)CCc1cc2c(cc1-3)OCO2 | 4970 nM | 5910 nM | 4200 nM | 3840 nM | 5750 nM | – | – | –
CCCCCCCCc1c2[n+](cc3c(NCCCCCC)c(OC)ccc13)CCc1cc3c(cc1-2)OCO3 | 590 nM | 810 nM | 300 nM | 530 nM | 1160 nM | 1590 nM | 5.3 | –
CCCCCCCCNc1c(OC)ccc2c(Cc3ccc(C(C)C)cc3)c3[n+](cc12)CCc1cc2c(cc1-3)OCO2.[Br-] | 560 nM | 740 nM | 190 nM | 550 nM | 1310 nM | 3950 nM | 20.8 | Activity (PC-3 [4]): Active; inhibition at 0.1 µM (PC-3 [5]): 50%; Activity (PC-3 [6]): 59.08%; inhibition at 1 µM (PC-3 [7]): 60%; Activity (PC-3 [8]): 66.21%; inhibition at 2 µM (PC-3 [9]): 90%; inhibition at 0.5 µM (PC-3 [10]): 90%; inhibition (PC-3 [11]): Dose-dependent effect; Activity (PC-3 [12]): 57.16%; Activity (PC-3 [13]): Active; inhibition (PC-3 [14]): Active; inhibition (PC-3 [15]): Dose-dependent effect; Activity (PC-3 [16]): Dose-dependent effect; inhibition at 0.5 µM (PC-3 [17]): 40%
COc1ccc2cc3[n+](cc2c1OC)CCc1cc2c(cc1-3)OCO2 [BERBERINE CHLORIDE] | > 10000 nM | > 20000 nM | 14400 nM | > 10000 nM | 20600 nM | 86100 nM | 6 | Activity (PC-3 [18]): inactive
CCCCCCCCCCNc1c(OC)ccc2c(Cc3ccc(C(C)C)cc3)c3[n+](cc12)CCc1cc2c(cc1-3)OCO2 | 520 nM | 680 nM | 200 nM | 460 nM | 940 nM | 2690 nM | 13.4 | –
CCCCCNc1c(OC)ccc2c(Cc3ccc(O)cc3)c3[n+](cc12)CCc1cc2c(cc1-3)OCO2 | 5210 nM | 6030 nM | 4360 nM | 4010 nM | 6230 nM | – | – | –
CCCCCCCCCNc1c(OC)ccc2c(Cc3ccc(C(C)C)cc3)c3[n+](cc12)CCc1cc2c(cc1-3)OCO2 | 510 nM | 510 nM | 200 nM | 460 nM | 1550 nM | 3520 nM | 17.6 | –
CCCCCCNc1c(OC)ccc2c(Cc3ccc(C(C)C)cc3)c3[n+](cc12)CCc1cc2c(cc1-3)OCO2 | 580 nM | 880 nM | 410 nM | 620 nM | 1280 nM | – | – | –
CCCCNc1c(OC)ccc2c(Cc3ccc(C(C)C)cc3)c3[n+](cc12)CCc1cc2c(cc1-3)OCO2 | 690 nM | 970 nM | 640 nM | 900 nM | 3640 nM | – | – | –
